Values joined by “and” are separate entries in the source; they are usually repeats but may differ in a detail not shown here. Equal values may be shown once. Blank lines part the entries; values can stand above or below the molecule they belong to.
Columns and labels:
Rattus norvegicus [1] = organism: Rattus norvegicus; experiment: Concentration required to elicit 50% of the maximal contraction of rat stomach strip; assay type: functional
Outline: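 Rat stomach strip contraction was measured as the concentration giving 50% of the maximal contraction produced by 3×10^-7 M serotonin.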

Rattus norvegicus [2] = organism: Rattus norvegicus; experiment: maximal contraction of rat stomach strip by 3 x 10e -7M serotonin; assay type: functional
Cavia porcellus [3] = organism: Cavia porcellus; experiment: Duration of action of compound for Inhibition of arachidonic acid-induced response in guinea pigs; assay type: functional
Cavia porcellus [4] = experiment: Change in mean arterial blood pressure in guinea pigs by 1 mg/kg of intravenously administered compound; assay type: functional, Artery; settings: route intravenous
Outline: (§1)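 Anesthetized guinea pigs were challenged with arachidonic acid, and lung mechanics (lung resistance, dynamic compliance) and mean arterial blood pressure were recorded. Compounds were given as a 1.0 mg/kg rapid iv infusion, with n = 5 versus vehicle. Inhibition above 100% denotes reversal of the blood-pressure response.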

Cavia porcellus [5] = organism: Cavia porcellus; experiment: In vitro evaluation for antagonist activity against the contraction-induced by 9,11-azo-PGH2 (0.1 ug/mL); assay type: functional; settings: read-out: I50
Outline: (§2)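 Guinea pig trachea spirals were contracted by either 9,11-azo-PGH2 (a stable PGH2/TxA2 mimetic) or histamine, and compounds were tested for blockade of these contractions.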

Cavia porcellus [6] = organism: Cavia porcellus; experiment: In vitro evaluation for antagonist activity against the contraction-induced by histamine (1 ug/mL); assay type: functional; settings: read-out: I50; outline: as §2
Cavia porcellus [7] = experiment: Change in mean arterial blood pressure(MABP) in guinea pigs by 1 mg/kg of intravenously administered compound; assay type: functional, Artery; settings: route intravenous, 1 mg/kg; outline: as §1
Cavia porcellus [8] = experiment: Inhibition of arachidonic acid-induced response in guinea pigs by 1 mg/kg of intravenously administered compound; assay type: functional; design: scale not given: the % may be the effect or the level left; settings: route intravenous; outline: as §1
Cavia porcellus [9] = organism: Cavia porcellus; experiment: Duration of action of compound for inhibition of arachidonic acid-induced response in guinea pigs; assay type: functional
Homo sapiens [10] = organism: Homo sapiens; experiment: (§3) Percentage stimulation on the synthesis of PGE-2 at a dose of 10 uM; assay type: functional
Outline: (§4)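 Arachidonic acid metabolism was measured in a lysed platelet preparation. Thromboxane synthesis (as TxB2) and PGE2 production were determined at each listed test concentration.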

Homo sapiens [11] = organism: Homo sapiens; experiment: (§5) Percentage stimulation on the synthesis of PGE-2 was at a dose of 100 uM; assay type: functional; outline: as §4
Homo sapiens [12] = organism: Homo sapiens; experiment: (§6) Percentage stimulation on the synthesis of PGE-2 was at a dose of 1000 uM; assay type: functional; outline: as §4
Homo sapiens [13] = organism: Homo sapiens; experiment: Percent inhibition on the synthesis of thromboxane B2 at a dose of 10 uM; assay type: functional; outline: as §4
Homo sapiens [14] = organism: Homo sapiens; experiment: (§7) Percent inhibition on the synthesis of thromboxane B2 at a dose of 100 uM; assay type: functional; outline: as §4
Homo sapiens [15] = organism: Homo sapiens; experiment: (§8) Percent inhibition on the synthesis of thromboxane B2 at a dose of 1000 uM; assay type: functional; outline: as §4
Thromboxane A2 receptor = target: T1, Thromboxane A2 receptor (Homo sapiens, UniProt P21731); experiment: Compound was evaluated for inhibition of specific binding of HSQ (5,6-di-3H-SQ 29,548) in washed platelets; design: species or system Cavia porcellus
T1 sequence (P21731 whole entry): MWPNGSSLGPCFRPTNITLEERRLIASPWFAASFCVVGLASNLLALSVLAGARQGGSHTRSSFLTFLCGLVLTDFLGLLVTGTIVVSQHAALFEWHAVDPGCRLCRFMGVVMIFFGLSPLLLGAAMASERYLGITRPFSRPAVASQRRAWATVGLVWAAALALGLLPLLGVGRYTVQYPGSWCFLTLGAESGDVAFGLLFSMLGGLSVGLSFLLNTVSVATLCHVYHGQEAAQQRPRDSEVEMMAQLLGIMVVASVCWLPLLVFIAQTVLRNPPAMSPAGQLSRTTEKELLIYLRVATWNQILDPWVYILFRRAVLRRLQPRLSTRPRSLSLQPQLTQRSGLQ

Homo sapiens [16] = organism: Homo sapiens; experiment: as §7; assay type: functional; outline: as §4; remark: listed apart in the source
Homo sapiens [17] = organism: Homo sapiens; experiment: Percent inhibition on the synthesis of thromboxane B2 at a dose of 333 uM; assay type: functional; outline: as §4
Homo sapiens [18] = organism: Homo sapiens; experiment: as §3; assay type: functional; outline: as §4; remark: listed apart in the source
Homo sapiens [19] = organism: Homo sapiens; experiment: as §5; assay type: functional; outline: as §4; remark: listed apart in the source
Homo sapiens [20] = organism: Homo sapiens; experiment: as §6; assay type: functional; outline: as §4; remark: listed apart in the source
Homo sapiens [21] = organism: Homo sapiens; experiment: Percentage stimulation on the synthesis of PGE-2 was at a dose of 33 uM; assay type: functional; outline: as §4
Homo sapiens [22] = organism: Homo sapiens; experiment: Percentage stimulation on the synthesis of PGE-2 was at a dose of 333 uM; assay type: functional; outline: as §4
Homo sapiens [23] = organism: Homo sapiens; experiment: In vitro evaluation for arachidonic acid induced platelet aggregation of human platelet-rich plasma; assay type: functional; settings: read-out: I50
Outline: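 Human platelet-rich plasma was aggregated with arachidonic acid (800 μM). An ADP (20 μM)-induced aggregation run served as a counter-screen.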

Homo sapiens [24] = organism: Homo sapiens; experiment: as §8; assay type: functional; outline: as §4; remark: listed apart in the source

SMILES: O=C(O)CCC/C=C\CC1C2CCC(O2)C1CSc1ccccc1 (centres undefined)
A50 (Rattus norvegicus [1]): 0.8 µM

SMILES: CCCCCCSC[C@H]1C2CCC(O2)[C@H]1C/C=C\CCCC(=O)O (some centres undefined)
A50 (Rattus norvegicus [1]): 39 µM

SMILES: CCCCCC[S+]([O-])CC1C2CCC(O2)C1C/C=C\CCCC(=O)O (centres undefined)
A50 (Rattus norvegicus [1]): 21 µM
Contraction (Rattus norvegicus [2]): 9%

SMILES: CC/C=C/CCSCC1C2CCC(O2)C1CC=CCCCC(=O)O (centres undefined)
A50 (Rattus norvegicus [1]): 0.04 µM

SMILES: O=C(O)CCC/C=C\CC1C2CCC(O2)C1CSCCCc1ccccc1 (centres undefined)
A50 (Rattus norvegicus [1]): 0.2 µM

SMILES: CCCCCCSC[C@H]1C2CC[C@@H](O2)[C@H]1C/C=C\CCCC(=O)O (single isomer, unassigned; (+))
Contraction (Rattus norvegicus [2]): 6%

IC50 (Cavia porcellus [5]): 1600 nM
IC50 (Cavia porcellus [6]): > 100 µM
SMILES: CCC/C=C\CSCC1C2CCC(O2)C1C/C=C\CCCC(=O)O (centres undefined)
Duration (Cavia porcellus [3]): <60 min
Activity MABP (Cavia porcellus [4]): 98% and 194%
A50 (Rattus norvegicus [1]): 4.3 µM

SMILES: CSCSCC1C2CCC(O2)C1C/C=C\CCCC(=O)O (centres undefined)
Contraction (Rattus norvegicus [2]): 28%

SMILES: CSCC1C2CCC(O2)C1C/C=C\CCCC(=O)O (centres undefined)
Contraction (Rattus norvegicus [2]): 30%

SMILES: CCCCSCC1C2CCC(O2)C1C/C=C\CCCC(=O)O (centres undefined)
Agonist activity (Cavia porcellus [7]): 58% and 98%
Activity (Cavia porcellus [8]): 136% and 180%
Duration (Cavia porcellus [9]): <60 min

SMILES: CCSCC1C2CCC(O2)C1C/C=C\CCCC(=O)O (centres undefined)
Contraction (Rattus norvegicus [2]): 13%

SMILES: CCCCCSCCC1C2CCC(O2)C1C/C=C\CCCC(=O)O (centres undefined)
Stimulation (Homo sapiens [10]): 13%
Stimulation (Homo sapiens [11]): -45%
Stimulation (Homo sapiens [12]): -75%
inhibition (Homo sapiens [13]): 33%
inhibition (Homo sapiens [14]): 80%
inhibition (Homo sapiens [15]): 90%

IC50 (Cavia porcellus [5]): 380 nM
IC50 (Cavia porcellus [6]): > 100 µM
Kd (Thromboxane A2 receptor): 0.4 nM
IC50 (Homo sapiens [23]): 200 nM
SMILES: CC/C=C\CCSCC1C2CCC(O2)C1C/C=C\CCCC(=O)O (centres undefined)
Duration (Cavia porcellus [3]): >60 min
Activity (Cavia porcellus [8]): 245% and 97%
Inhibition (Homo sapiens [16]): 24.4%
Inhibition (Homo sapiens [17]): 56.9%
Stimulation (Homo sapiens [18]): 210%
Stimulation (Homo sapiens [19]): 900%
Stimulation (Homo sapiens [20]): 1920%
Stimulation (Homo sapiens [21]): 420%
Stimulation (Homo sapiens [22]): 1340%
A50 (Rattus norvegicus [1]): 0.2 µM
Inhibition (Homo sapiens [24]): 91.2%

— ChEMBL document CHEMBL1124688, “9,11-Epoxy-9-homo-14-thiaprost-5-enoic acid derivatives: potent thromboxane A2 antagonists” (J Med Chem, 1989)
